The assay concerns Colletotrichum fragariae. The assay is described as follows: Antifungal activity against Colletotrichum fragariae assessed as zone of inhibition. Type of assay: functional. In outline:
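Direct 1D-TLC bioautography on glass-backed Si gel plates (activated 1 h at 100 °C). Standards were applied at […] from 5 µM ethanolic solutions (1 × 10-5 µmol/spot) and developed in 1:1 EtOAc/hexanes. Plates were sprayed three times with conidia (ca. 3 × 10^5/mL) in PDB with 0.1% agar and 0.1% Tween-80, then incubated at 24 °C with a 12 h photoperiod. Inhibition zones were measured after 4 days.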

Each structure is given as a SMILES string. Active and inactive are the calls of the source. The calls are words filed in the database; no cut-off is given here.

Turning to `CC(=O)O.CCCCCCCCCCCCNC(=N)N` [DODINE], the inhibition zone (IZ) was 20 mm2. Regarding `COC(=O)Nc1nc2ccccc2[nH]1` [CARBENDAZIM], the inhibition zone (IZ) amounted to 24 mm2. With `CC(C)Oc1cccc(NC(=O)c2ccccc2C(F)(F)F)c1`, the result was inactive.

With `O=[N+]([O-])c1c(Cl)c(Cl)c(Cl)c(Cl)c1Cl` [PENTACHLORONITROBENZENE], the inhibition zone (IZ) was determined as 5 mm2.

`CO/C=C(/C(=O)OC)c1ccccc1Oc1cc(Oc2ccccc2C#N)ncn1` [AZOXYSTROBIN]: the inhibition zone (IZ) is 80 mm2.

For `COC(=O)NC(=S)Nc1ccccc1NC(=S)NC(=O)OC` [THIOPHANATE METHYL], the inhibition zone (IZ) was found to be 24 mm2. On to `c1ccc2[nH]c(-c3cscn3)nc2c1`, for which the result was inactive.

As to `O=CNC(N1CCN(C(NC=O)C(Cl)(Cl)Cl)CC1)C(Cl)(Cl)Cl` (stereo not given), the result was inactive. Turning to `Nc1c(Cl)cc([N+](=O)[O-])cc1Cl` [ALLISAN], the inhibition zone (IZ) was 80 mm2. For the compound `C=CC1(C)OC(=O)N(c2cc(Cl)cc(Cl)c2)C1=O` (stereo not given) [VINCLOZOLIN], the inhibition zone (IZ) was found to be 48 mm2.
